Laboratory results taken from ChEMBL document CHEMBL3286356, “Synthesis and biological comparison of enantiomers of mepenzolate bromide, a muscarinic receptor antagonist with bronchodilatory and anti-inflammatory activities” (Bioorg Med Chem, 2014).
Active and inactive are the calls of the source. The calls are words filed in the database; no cut-off is given here.

Assays:
Mus musculus [1] = assay: Antiinflammatory activity against ICR mouse assessed as inhibition of porcine pancreatic elastase-induced increase in neutrophil count in BALF at 7.5 to 38 ug/kg administered intratracheally 1 hr prior to porcine pancreatic elastase challenge measured after 6 hrs; format: functional, organism-based
Procedure, shortened: (§1)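 Male ICR mice (4-6 weeks), isoflurane-anaesthetised, dosed intratracheally in sterile saline (1 ml/kg) 1 h before intratracheal PPE (20 U/kg) or vehicle. BALF taken 6 h after PPE; total cells counted by hemocytometer, cytospin slides stained with Diff-Quik to get neutrophil fraction of total cells. Mean ± SEM; Tukey's test.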

Mus musculus [2] = assay: Antiinflammatory activity against ICR mouse assessed as inhibition of porcine pancreatic elastase-induced increase in TNF-alpha level at 7.5 to 38 ug/kg administered intratracheally 1 hr prior to porcine pancreatic elastase challenge measured after 6 hrs by ELISA; format: functional, organism-based
Procedure, shortened: (§2)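 Male ICR mice, 4-6 weeks old, under isoflurane anaesthesia, given each enantiomer or racemate intratracheally in sterile saline (1 ml/kg) by micropipette; 1 h later PPE (20 U/kg) or saline vehicle given the same way. BALF collected 6 h after PPE; TNF-α, MIP-2, MCP-1 and KC measured by ELISA. Mean ± SEM; Tukey's test.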

Mus musculus [3] = assay: Antiinflammatory activity against ICR mouse assessed as inhibition of porcine pancreatic elastase-induced increase in MIP-2 level at 7.5 to 38 ug/kg administered intratracheally 1 hr prior to porcine pancreatic elastase challenge measured after 6 hrs by ELISA; format: functional, organism-based; procedure, shortened: as §2
Mus musculus [4] = assay: Antiinflammatory activity against ICR mouse assessed as inhibition of porcine pancreatic elastase-induced increase in KC level at 7.5 to 38 ug/kg administered intratracheally 1 hr prior to porcine pancreatic elastase challenge measured after 6 hrs by ELISA; format: functional, organism-based; procedure, shortened: as §2
Mus musculus [5] = assay: Increase in heart rate in ICR mouse at 940 to 4700 ug/kg administered intratracheally measure immediately post dosing relative to control; format: ADME, organism-based; details: in vivo, inhaled_or_intranasal
Procedure, shortened: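 Male ICR mice (4-6 weeks) given compound intratracheally in sterile saline (1 ml/kg) under isoflurane; anaesthetised with chloral hydrate (500 mg/kg), pulse-oximeter sensor attached to thigh after 20 min. Heart rate (beats per minute) recorded immediately after dosing; percentage change from baseline to peak calculated. Mean ± SEM; Tukey's test.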

Mus musculus [6] = assay: Antiinflammatory activity against ICR mouse assessed as inhibition of porcine pancreatic elastase-induced increase in leucocyte count in BALF at 7.5 to 38 ug/kg administered intratracheally 1 hr prior to porcine pancreatic elastase challenge measured after 6 hrs; format: functional, organism-based; procedure, shortened: as §1
Mus musculus [7] = assay: Antiinflammatory activity against ICR mouse assessed as inhibition of porcine pancreatic elastase-induced increase in MCP-1 level at 7.5 to 38 ug/kg administered intratracheally 1 hr prior to porcine pancreatic elastase challenge measured after 6 hrs by ELISA; format: functional, organism-based; procedure, shortened: as §2
Mus musculus [8] = assay: Bronchodilatory activity in ICR mouse assessed as supression of methacholine-induced increase in airway resistance at 3.8 ug/kg administered intratracheally 1 hr prior to methacholine challenge; format: functional, organism-based
Procedure, shortened: (§3)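 Male ICR mice (4-6 weeks) given compound intratracheally in saline (1 ml/kg). 1 h later, anaesthetised with chloral hydrate (500 mg/kg), tracheotomised, and ventilated at 150 breaths/min, tidal volume 8.7 ml/kg, PEEP 2-3 cmH₂O. Challenged with nebulised methacholine (5 mg/ml), five 20 s exposures 40 s apart. Airway resistance measured after each challenge by snapshot technique. Mean ± SEM.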

Mus musculus [9] = assay: Bronchodilatory activity in ICR mouse assessed as supression of methacholine-induced increase in airway resistance at 38 ug/kg administered intratracheally 1 hr prior to methacholine challenge; format: functional, organism-based; procedure, shortened: as §3
Mus musculus [10] = assay: Suppression of fecal pellet output in ICR mouse at 4.7 mg/kg administered intratracheally 1 hr prior to restraint stress measured for 1 hr relative to control; format: organism-based, Feces; set-up: dose 4.7 mg/kg, route endotracheal; details: in vivo, inhaled_or_intranasal
Procedure, shortened: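 Male ICR mice (4-6 weeks) dosed intratracheally in sterile saline (1 ml/kg) under isoflurane; vehicle controls received saline alone. One hour later each mouse was restrained individually in a 50 ml tube for 1 h, and fecal pellets excreted during restraint were counted. Mean ± SEM; Tukey's test.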

Lung [11] = assay: Drug level in ICR mouse lung treated intratracheally with 20 mg/kg (S)-Mepenzolate after 5 to 30 mins; format: ADME, organism-based; set-up: dose 20 mg/kg, route endotracheal; details: in vivo, inhaled_or_intranasal
Procedure, shortened: (§4)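 Male ICR mice (4-6 weeks) under isoflurane given the enantiomer in sterile saline (1 ml/kg) intratracheally by micropipette. Whole lungs taken at indicated times, homogenised in sterile PBS with 50 U/ml heparin, centrifuged; 300 µl aliquot ultrafiltered and filtrate analysed by chiral HPLC (Chiralpak IA; water with 0.1 M KPF6/acetonitrile 30:70, 1.0 mL/min). Level expressed as µg/lung; mean ± SEM, n = 3.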

[12] = Drug level in ICR mouse lung at 20 mg/kg administered intratracheally after 5 mins; format: ADME, organism-based; set-up: dose 20 mg/kg, route endotracheal; details: inhaled or intranasal, read-out: Drug uptake; procedure, shortened: as §4
[13] = Drug level in ICR mouse lung at 20 mg/kg administered intratracheally after 15 mins; format: ADME, organism-based; set-up: dose 20 mg/kg, route endotracheal; details: inhaled or intranasal, read-out: Drug uptake; procedure, shortened: as §4
[14] = Drug level in ICR mouse lung at 20 mg/kg administered intratracheally after 30 mins; format: ADME, organism-based; set-up: dose 20 mg/kg, route endotracheal; details: inhaled or intranasal, read-out: Drug uptake; procedure, shortened: as §4
Lung [15] = assay: Drug level in ICR mouse lung treated intratracheally with 20 mg/kg (R)-Mepenzolate after 5 to 30 mins; format: ADME, organism-based; set-up: dose 20 mg/kg, route endotracheal; details: in vivo, inhaled_or_intranasal; procedure, shortened: as §4

Structure (SMILES): C[N+]1(C)CCC[C@@H](OC(=O)C(O)(c2ccccc2)c2ccccc2)C1.[Br-]
- Activity (Mus musculus [1]): Active
- Activity (Mus musculus [2]): Active
- Activity (Mus musculus [3]): Active
- Activity (Mus musculus [4]): Active
- Activity (Mus musculus [5]): Toxic
- Activity (Mus musculus [6]): Active
- Activity (Mus musculus [7]): Active
- Activity (Mus musculus [8]): Active
- Activity (Mus musculus [9]): Active
- Activity (Mus musculus [10]): Toxic
- Drug metabolism (Lung [11]): metabolite_notdetected
- concentration at 5 min [12]: 44500 ng/mL
- concentration at 0.25 h [13]: 6300 ng/mL
- concentration at 0.5 h [14]: 5100 ng/mL

Structure (SMILES): C[N+]1(C)CCC[C@H](OC(=O)C(O)(c2ccccc2)c2ccccc2)C1.[Br-]
- Activity (Mus musculus [1]): Active
- Activity (Mus musculus [2]): Active
- Activity (Mus musculus [3]): Active
- Activity (Mus musculus [4]): Active
- Drug metabolism (Lung [15]): metabolite_notdetected
- Activity (Mus musculus [5]): Toxic
- Activity (Mus musculus [6]): Active
- Activity (Mus musculus [7]): Active
- Activity (Mus musculus [8]): inactive
- Activity (Mus musculus [9]): Active
- Activity (Mus musculus [10]): Non-toxic
- concentration at 5 min [12]: 36400 ng/mL
- concentration at 0.25 h [13]: 7600 ng/mL
- concentration at 0.5 h [14]: 6200 ng/mL

Structure (SMILES): C[N+]1(C)CCCC(OC(=O)C(O)(c2ccccc2)c2ccccc2)C1.[Br-] (racemic) [MEPENZOLATE BROMIDE]
- Activity (Mus musculus [1]): Active
- Activity (Mus musculus [2]): Active
- Activity (Mus musculus [3]): Active
- Activity (Mus musculus [4]): Active
- Activity (Mus musculus [5]): Toxic
- Activity (Mus musculus [6]): Active
- Activity (Mus musculus [7]): Active
- Activity (Mus musculus [8]): Active
- Activity (Mus musculus [9]): Active
- Activity (Mus musculus [10]): Toxic
